Experimental findings from the array DNA melting data of Ke et al. (doi:10.1101/2024.01.08.574731) are described below.

Data set [1] can be described thus: melting temperature; fluorescence melt of hairpins on a sequencing array, two-state fit, raised by 9.35 °C to match UV melts. The conditions noted are these: sodium 0.088 M. The gist of the method: (§1)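 Melting temperature and folding enthalpy were obtained by bootstrapped two-state fitting. Fits used Cy3 fluorescence of library hairpins with annealed Cy3 and quencher oligos on a sequenced MiSeq flow cell, imaged in 50 mM Na-HEPES pH 8.0, 25 mM NaCl in 2.5 °C steps up to 60 °C and normalised to pre-quench Cy3 and control constructs. Four replicates were combined by inverse-variance weighting, and fitted temperatures were raised by 9.35 °C to match UV melts.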

Data set [2] can be described thus: folding enthalpy; higher = less favourable; fluorescence melt of hairpins on a sequencing array, two-state fit. The conditions noted are these: sodium 0.088 M. The gist of the method: as §1

For the sequence GAGGTAGGAAACTGCCTC ((((.((....)).)))), the Tm in data set [1] came out at 49.9 °C. Moreover, the folding enthalpy in data set [2] was -37.1 kcal/mol.
On the same counts, the results for GGGCGCGAAAGCGGTCCC ((((((....)))..))) are 63.8 °C and -11.7 kcal/mol.
On to GGCAGGACGAAAGTCGCC (((..(((....)))))), for which the Tm in data set [1] came out at 55.4 °C. Also, in data set [2], the folding enthalpy was -38.2 kcal/mol.
For the sequence GCCGTTGGAAACAACAGC ((.((((....)))).)), in data set [1], the Tm worked out at 41.6 °C. Moreover, in data set [2], the folding enthalpy is -18.7 kcal/mol.
In the case of GTCTTCGAAAGAAAGAC ((((((....))).))), in data set [1], the Tm worked out at 42.6 °C. For the same sequence, in data set [2], the folding enthalpy is -21.8 kcal/mol.
Taken in the same sequence, the figures for GCTGAGCGAAAGCAAAGC (((..((....))..))) were 60.2 °C and -28.5 kcal/mol.
On the same counts, the results for GAACGCGGAAACGCGCTC ((.((((....)))).)) are 50.3 °C and -15.1 kcal/mol.
In the case of GGTGAAGGAAACTTCGTC (..((((....))))..), in data set [1], the Tm was determined as 26.6 °C. Further, the folding enthalpy in data set [2] was -12 kcal/mol.
Turning to GTGTACGGAAACACACAC ((((..(....)..)))), the Tm in data set [1] was found to be 31.9 °C. The folding enthalpy in data set [2] is -12.6 kcal/mol.
Consider GATCCAAAACTGGATC ((((((....)))))), for which the Tm in data set [1] is 45.6 °C. Besides, the folding enthalpy in data set [2] was -31.6 kcal/mol.
Take GAAGCTGGAAACGGCTTC (((((.(....).))))): the Tm in data set [1] stood at 53.4 °C. For the same sequence, the folding enthalpy in data set [2] is -42.9 kcal/mol.
For the sequence GATCGGGCACCCGATC ((((((....)))))), in data set [1], the Tm worked out at 64.6 °C. In addition, the folding enthalpy in data set [2] was -39.9 kcal/mol.
For the sequence GGTTCGGGAAACCGAGTC (..((((....))))..), the Tm in data set [1] is 36.5 °C. The folding enthalpy in data set [2] is -13.1 kcal/mol.
Take GCGATCGAAAGATACGC ((((((....))).))): the Tm in data set [1] worked out at 50.1 °C. The folding enthalpy in data set [2] is -25.5 kcal/mol.
On the same counts, the results for GGTTTCGGAAACGAGACC (((.(((....))).))) are 50 °C and -33.1 kcal/mol.
Turning to GAGTGCGGAAACACACCC (.(((.(....).))).), the Tm in data set [1] is 28.1 °C. Moreover, the folding enthalpy in data set [2] was -15.5 kcal/mol.
As for GGAAGCGGAAACGCTCCC ((.((((....)))).)), the Tm in data set [1] amounted to 52.4 °C. Also, the folding enthalpy in data set [2] is -19.8 kcal/mol.
Taken in the same sequence, the figures for GGGGCCGGAAACAGCCCC (((((.(....).))))) were 57 °C and -41.3 kcal/mol.
On the same counts, the results for GATCCTTTGAAGGATC ((((((....)))))) are 52.4 °C and -36 kcal/mol.
For CGTTCGGAAACGATACG ((((((....))).))), the Tm in data set [1] stood at 42.1 °C. Moreover, in data set [2], the folding enthalpy is -27.1 kcal/mol.
Consider GCTATGCGAAAGCTTTGC ((.(.((....)).).)), for which the Tm in data set [1] is 43.4 °C. In addition, the folding enthalpy in data set [2] was -18.2 kcal/mol.
As for GGCTCTCGAAAGAGTGCC (((.(((....))).))), the Tm in data set [1] was 58.1 °C. Also, in data set [2], the folding enthalpy was -49.1 kcal/mol.
Consider GCTGTAGAAATACAGC ((((((....)))))), for which the Tm in data set [1] was 56.9 °C. For the same sequence, the folding enthalpy in data set [2] was -34.7 kcal/mol.
As to GTCGTAGGAAACTGTGAC (((..((....))..))), the Tm in data set [1] came to 30.8 °C. Further, the folding enthalpy in data set [2] is -16.6 kcal/mol.
On to GGCATCGAAAGATAGCC ((((((....))).))), for which, in data set [1], the Tm amounted to 51.9 °C. The folding enthalpy in data set [2] was -25.6 kcal/mol.
On the same counts, the results for GCCGACGAAAGTCCGGGC ((((((....)))..))) are 53 °C and -24.4 kcal/mol.
On the same counts, the results for GGTCGGGGAAACCCAACC (((.(((....))).))) are 44.9 °C and -27 kcal/mol.
GGTCACGAAAGTGAAACC ((((((....)))..))): the Tm in data set [1] came to 41.4 °C. Moreover, in data set [2], the folding enthalpy is -17.9 kcal/mol.
As to GATCAAATTTTGATC ((((((...)))))), the Tm in data set [1] amounted to 43 °C. Moreover, in data set [2], the folding enthalpy was -31.4 kcal/mol.
On to GATCACTTAGTGATC ((((((...)))))), for which the Tm in data set [1] stood at 58.6 °C. The folding enthalpy in data set [2] was -37 kcal/mol.
